Published values from different studies.
Lines come from different studies, so protocols differ.
Target: Platelet-derived growth factor receptor beta (PDGFRB, Homo sapiens, UniProt P09619)

Structure (SMILES)	effect on	technique	tested at	remaining binding [%]
COc1ccc2c(c1)O[C@@H](c1ccc(OC)c(OC)c1)C[C@H]2NC(=O)C1(c2ccc3c(c2)OC(F)(F)O3)CC1	cell-free assay	competition with immobilised ligand	1 µM	100
O=C(c1ccc(Nc2ncc(Cl)c(-c3cc4ccccc4s3)n2)cc1)N1CCC(N2CCCC2)CC1	binding	competition with immobilised ligand	1 µM	1.9
COc1cnc(Nc2cccc(S(N)(=O)=O)c2)nc1N1CCN(c2ccccc2)CC1	binding	competition with immobilised ligand	1 µM	87
FC(F)(F)c1ccc2c(c1)nc(-c1cccnc1)n2C1CC1	cell-free assay	competition with immobilised ligand	1 µM	100
N[C@H]1CCN(c2nccc(-c3cnn4ncccc34)n2)C1	binding		1 µM	93
C[C@@H]1CN(c2ccc3ncc(-c4ccc5[nH]nc(C6CC6)c5c4)n3n2)C[C@H](C)O1	binding	competition with immobilised ligand	0.5 µM	12
CNC(=O)[C@@H]1CC[C@@H](n2c(-c3ccc4cnccc4c3)nc3ccc(C(=O)NCc4cccc(C(N)=O)c4)cc32)C1	binding	competition with immobilised ligand	1 µM	100
CN(C)c1nccc(-c2cnn3ncccc23)n1	binding		1 µM	100
CCC(=N\O)/C(C)=C/c1ccc(F)cc1	cell-free assay	competition with immobilised ligand	1 µM	100
COc1ccnn2ncc(-c3ccnc(N(C)C)n3)c12	binding		1 µM	100
Cc1cc(-n2nc(Cc3cc(F)cc(C(F)(F)F)c3)nc2C)ccc1C(N)=O	cell-free assay	competition with immobilised ligand	1 µM	98
CC(C)(C)c1ccc(-c2nc(CBr)nn2-c2cccc(O)c2)cc1	cell-free assay	competition with immobilised ligand	10 µM	86
CN(C)c1nccc(-c2cnc3ncccn23)n1	binding		1 µM	90
C[C@@H]1CN(c2cc(-c3n[nH]c4ccc(OC5(C)CC5)cc34)ncn2)C[C@H](C)O1	cell-free assay	competition with immobilised ligand	0.1 µM	73
Nc1ncc2c(n1)-c1c([nH]c3ccc(C#CC4CC4)cc13)CCCC2	binding	competition with immobilised ligand	1 µM	100
C[C@@H](c1ccc(-n2cnc3c(N)ncnc32)cc1)N1CCc2nn(C)c(Cc3ccccc3)c2C1=O	binding	competition with immobilised ligand	0.1 µM	17
O=C(NCCCN1CCOCC1)c1ccc(Nc2ncc(Cl)c(-c3ccc(Cl)s3)n2)cc1	binding	competition with immobilised ligand	1 µM	0.05
CN(C)c1ncc(F)c(-c2cnn3ncccc23)n1	binding		1 µM	100
O=C(c1ccc(Nc2nccc(-c3cc4ccccc4s3)n2)cc1)N1CCC(N2CCCC2)CC1	binding	competition with immobilised ligand	1 µM	11
CCN1CCN(Cc2ccc(C(=O)Nc3ccc(C)c(Oc4ccc5c(c4)CC(=O)N5)c3)cc2C(F)(F)F)CC1	binding	competition with immobilised ligand	1 µM	0.85
O=C(Nc1c[nH]nc1C(=O)NC1CCNCC1)c1cc(F)cc(F)c1	binding	competition with immobilised ligand	1 µM	100
CNC(=O)Nc1ccc2c(c1)[C@@]1(CC2)OC(=O)N(CC(=O)N(Cc2ccc(F)cc2)[C@@H](C)C(F)(F)F)C1=O	cell-free assay	competition with immobilised ligand	1 µM	87
CN(CCCC(F)(F)F)c1nccc(-c2cnn3ncccc23)n1	binding		1 µM	95
Cc1nccc(COC(=O)N2C[C@@H]3[C@@H](CNC(=O)c4ccc5[nH]nnc5c4)[C@@H]3C2)n1	cell-free assay	competition with immobilised ligand	1 µM	84
CCN(CC)CCCCNc1ncc2cc(-c3cc(OC)cc(OC)c3)c(NC(=O)NC(C)(C)C)nc2n1	cell-free assay	competition with immobilised ligand	1 µM	38
